Reference: PubChem BioAssay AID624290 (Broad Institute, 2012)
The source made the active and inactive calls.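 The calls were made as follows: active = compounds dimming the MITF-driven luciferase signal, with fitted AC50 at most twice the top tested dose; inconclusive = flat curves with moderate signal drop, or poor-quality fits; inactive = the rest.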

Experiment: TRPM1 promoter luciferase signal reduction, dose response, MITF inhibitor project, cell-based, SK-MEL-5, dry powder samples, set 2 (AID 624290)
Details: SK-MEL-5 TRPM1-promoter luciferase reporter, 24 h; at 35 µM (top of the series)
Procedure, shortened: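 material = SK-MEL-5 TRPM1-promoter luciferase reporter cells | timing = compound pinned one day after plating, 24 h exposure at 37 °C | signal = luciferase luminescence with SteadyGlo reagent, 5 min room-temperature incubation | evaluation = luminescence change reflecting TRPM1 promoter activity, decrease as inhibition | benchmarks = parthenolide as positive control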

With `O=C(NC1=C(N2CCCCC2)C(=O)c2ccccc2C1=O)c1ccc(Br)cc1` the activity change, negative = inhibition was -0.221% (inactive).
